Screening data as filed in PubChem.
An excerpt weighted towards active compounds, which were near 2.3% of everything screened.
TRPC4 PAM = TRPC4 (mouse) allosteric potentiation; 310,000 tested, 0.42% active; AID 2227; HEK293 TRPC4beta/mu-opioid, DAMGO EC20, Fluo-4 Ca2+ flux; active compounds read high; B-score at 10 µM;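 active = B-score of calcium response area above 5 SD of library B-scores, with initial fluorescence ratio within 5 SD of library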;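 also: B-score of integrated fluorescence ratio over time as area under calcium response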
Target sequence (Q9QUQ5 whole entry, looked up): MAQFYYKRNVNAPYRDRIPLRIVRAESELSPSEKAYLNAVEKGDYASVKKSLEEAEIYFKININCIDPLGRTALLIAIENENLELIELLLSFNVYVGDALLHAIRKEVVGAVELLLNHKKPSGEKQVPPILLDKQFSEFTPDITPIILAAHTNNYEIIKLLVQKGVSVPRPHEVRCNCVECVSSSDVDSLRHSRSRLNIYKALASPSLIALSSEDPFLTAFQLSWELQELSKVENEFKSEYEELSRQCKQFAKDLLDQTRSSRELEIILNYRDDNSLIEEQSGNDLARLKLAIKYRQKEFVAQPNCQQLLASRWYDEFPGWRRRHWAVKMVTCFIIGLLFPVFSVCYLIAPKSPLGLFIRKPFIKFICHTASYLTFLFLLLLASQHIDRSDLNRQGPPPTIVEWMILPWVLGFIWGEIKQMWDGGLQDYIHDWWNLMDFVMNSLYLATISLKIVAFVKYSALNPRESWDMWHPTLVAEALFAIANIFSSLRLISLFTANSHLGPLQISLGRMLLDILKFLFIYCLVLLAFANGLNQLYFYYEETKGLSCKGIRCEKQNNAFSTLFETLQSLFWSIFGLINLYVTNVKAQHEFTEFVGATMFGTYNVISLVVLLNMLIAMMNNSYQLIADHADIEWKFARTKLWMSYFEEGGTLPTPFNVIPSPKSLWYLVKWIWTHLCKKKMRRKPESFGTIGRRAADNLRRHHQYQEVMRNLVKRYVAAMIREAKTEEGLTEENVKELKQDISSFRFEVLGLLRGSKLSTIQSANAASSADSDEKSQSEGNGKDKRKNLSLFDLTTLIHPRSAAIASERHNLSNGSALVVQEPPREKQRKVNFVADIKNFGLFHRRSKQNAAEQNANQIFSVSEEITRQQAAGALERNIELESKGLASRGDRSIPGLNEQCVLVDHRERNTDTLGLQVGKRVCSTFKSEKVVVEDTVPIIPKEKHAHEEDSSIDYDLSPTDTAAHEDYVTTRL
TRPC6 inh = mouse TRPC6 channel inhibition; AID 2553; HEK293-TRPC6, membrane potential dye, ACh-evoked depolarization; active compounds read low; B-score at 10 µM; 310,000 tested, 1.1% active;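 active = B-score under library mean minus 3 SD, initial fluorescence not abnormally high, positive integrated signal ratio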;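 also: B-score derived from integrated fluorescence ratio over the kinetic read; more negative B-score means stronger inhibition of depolarization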
TRPC6 activator = activators of mouse TRPC6 channel | 310,000 tested, 0.13% active | B-score at 10 µM | HEK293-TRPC6 membrane potential dye fluorescence; active compounds read high | Q61143 | AID 2550;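 active = B-score of the integrated fluorescence ratio above library mean plus 3 SD, and starting fluorescence ratio within library mean plus 5 SD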;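 also: higher score means more depolarization so channel activation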
TRPC4 block = blocks the mouse TRPC4 cation channel; 300,000 tested, 0.39% active; B-score at 10 µM; HEK293 TRPC4beta/mu-opioid, DAMGO-evoked Fluo4 calcium flux; active compounds read low;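 active = B-score over 3 SD under the library average, no early fluorescence shift, positive overall ratio signal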
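Material: HEK293 cells with stable TRPC4beta plus mu-opioid receptor expression; probe or stimulus: DAMGO in two steps, submaximal then maximal; technique: Fluo4 calcium fluorescence by kinetic imaging, 5 s 1 Hz baseline; measure: integrated fluorescence ratio relative to baseline, converted to per-well B score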
TRPC4 act = activators of mouse TRPC4 channel. Q9QUQ5. HEK293 TRPC4beta/mu-opioid, Fluo4 calcium fluorescence; active compounds read high. AID 2237. B-score at 10 µM. 310,000 tested, 0.49% active;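 active = B-score above 5 SD of library B-scores, and initial fluorescence ratio not above library mean plus 5 SD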;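 also: positive B-score marks a calcium rise read as TRPC4 activation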
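Assay system – TRPC4beta and mu-opioid receptor HEK293 stable cells · Measured by – Fluo4 fluorescence, kinetic · Schedule – dye loading 45 min room temperature, 110 s kinetic read · Read-out – B-scored integrated calcium fluorescence ratio · Controls – buffer and maximal DAMGO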
Active calls of the source: *; i = inactive.

SMILES	TRPC4 PAM	TRPC6 inh	TRPC6 activator	TRPC4 block	TRPC4 act
CCOC(=O)C1(CCc2ccccc2)CCN(Cc2ccccn2)CC1	i	i	i	-8*	i
CCNc1nc(NC(C)(C)C)nc(N2CCCC2)n1	i	i	i	-8*	i
Cc1ccc2[nH]c3c(c2c1)CNCC3	i	i	i	i	i
O=C(Nc1cccc(C(F)(F)F)c1)c1cccc(NS(=O)(=O)c2ccc(O)c(C(=O)O)c2)c1	22*	i	i	i	i
O=C(Nc1ccccc1Oc1cccnc1)C1CCCN(Cc2cccc(Cl)c2)C1 (stereo not given)	i	i	i	-6*	i
CN(Cc1cccc(F)c1)CC(O)COCc1ccccc1Cl (stereo not given)	i	i	i	-6*	i
CCOC(=O)C1(Cc2cccc(F)c2)CCN(C(=O)COC)CC1	i	i	i	i	i
CCCn1nnnc1NCc1ccccc1OCc1cccs1	i	i	i	i	i
CSCCNC(=O)c1ccc(OC2CCN(CCc3ccccc3)CC2)cc1	i	i	i	-6*	i
Cc1ccc(C(=O)c2ccc(C)cc2)cc1	i	i	i	i	i
Cc1cc(NC(=O)COc2ccccc2C)ccc1NC(=O)c1cccs1	i	i	i	i	i
COc1ccc(-c2nn(-c3ccccc3C)cc2CNC(C)Cn2cncn2)cc1F (stereo not given)	i	i	i	i	i
CN(C)C(CNC(=O)C1CCN(S(=O)(=O)c2cccc(C(F)(F)F)c2)CC1)c1ccccc1 (stereo not given)	i	i	i	-8*	48*
CCCC/C(C)=N/NC(=O)Nc1ccccc1	i	i	i	i	74*
CCC(C)(C)c1ccc(OCCCC[n+]2cccc(C)c2C)c(C(C)(C)CC)c1	i	-5.3*	i	i	i
COCCCn1c(SCC(=O)c2ccccc2)nc2ccccc2c1=O	i	i	i	i	i
COc1ccc(CN2CCCC(C(=O)c3cccc(C(F)(F)F)c3)C2)cc1O (stereo not given)	i	i	i	-8*	62*
COc1nc(N=C(N)N)nc2ccc(C)cc12	i	i	i	-5*	i
CC1(N(O)C=C2C=CC(=O)C=C2)CCCCC1=O (stereo not given)	i	i	i	i	i
CCOC(=O)N1CCN(c2ccc(N3C(=O)CCCC3=O)cc2[N+](=O)[O-])CC1	i	i	i	i	i
COc1ccc(CCN=C(C)c2cc(C)c(C)cc2O)cc1OC	i	i	i	i	i
Cc1oc(-c2cccc(Cl)c2)nc1CN1CCC(C(=O)NCc2ccco2)CC1	i	i	i	i	i
O=S(=O)(c1ccccc1)N1CCN(C/C=C/c2ccccc2)CC1	i	i	i	-6*	i
CCc1cc(=O)oc2c(CNCc3ccccc3F)c(O)c(Cl)cc12	17*	i	i	i	i
CCCCNC(=O)C1CCC(CNS(=O)(=O)c2ccc(C)cc2)CC1 (stereo not given)	i	i	i	i	i
SMILES	TRPC4 PAM	TRPC6 inh	TRPC6 activator	TRPC4 block	TRPC4 act
O=C(/C=C/c1ccc(F)cc1)NNC(=O)CCN1CCN(Cc2ccccc2)CC1	i	i	i	i	50*
O=C(NC1CCCCC1)C(c1ccc(F)cc1)N(Cc1ccco1)C(=O)Cn1nnc2ccccc21 (stereo not given)	i	i	i	i	i
CCCn1c(NCc2ccc(C)o2)nc2ccccc21	i	i	i	-6*	i
Cc1c(Cl)cccc1NC(=S)N1CCCN(Cc2ccc(F)cc2)C1	i	i	i	i	44*
Cc1cc(C)c(OCCCCCn2ccnc2)c(C)c1	i	i	i	i	i
O=C(COC(=O)c1ncc(Cl)c(Cl)c1Cl)NC(=O)c1ccccc1	i	i	i	i	i
CCOC(=O)c1sc2nc(CC(=O)OC)nc(NCc3ccc(F)cc3)c2c1C	i	i	i	-9*	98*
C(=N\c1nc2ccccc2[nH]1)/c1cccs1	i	i	i	i	54*
C/C(=N/NC(=O)Cc1ccccc1)c1ccc(C)s1	i	i	i	i	i
COc1ccc(OCC(O)CN2CCC(CN3C(=O)c4cccc5cccc(c45)C3=O)CC2)cc1 (stereo not given)	i	i	i	i	i
Cn1c(CNc2ccc(Cl)cc2)nc2ccccc21	i	i	i	i	i
CCOc1ccc(N2CC(NC(=O)c3ccc4ccccc4c3)CC2=O)cc1 (stereo not given)	i	i	i	i	i
N=c1n(CCN2CCOCC2)c2ccccc2n1CC(=O)c1ccc(Cl)c(Cl)c1	i	i	i	i	i
COc1ccc(CNCCC(c2ccc(F)cc2)c2ccc(OC(C)C)cc2)cc1OC (stereo not given)	i	i	i	i	46*
Cc1ccc(C)c(NC2CCCCC2NS(=O)(=O)c2ccccc2)c1 (stereo not given)	i	i	i	i	i
CC1(C)NC(=O)N(CCCCOc2ccc3ccccc3c2Cl)C1=O	i	i	i	i	i
CCCCCCCC[n+]1cccc2c3ccccc3ccc21	i	i	i	-6*	i
CN1CCN(CC(O)COc2ccc(Cl)cc2)CC1 (stereo not given)	i	i	i	i	i
CNC(=S)N/N=C(\C)c1ccc(C(C)(C)C)cc1	11*	i	i	i	i
COc1ccc(CC2(CO)CCN(C/C=C/c3ccccc3OC)CC2)cc1	i	i	i	-6*	i
COc1cc(/C=C/C(=O)O)cc(S(=O)(=O)Nc2ccccc2Oc2ccccc2)c1OC	i	i	i	i	i
COC(=O)C1CSC(C(=O)OC)N1C(=O)CN1CCN(c2ccc(OC)cc2)CC1 (stereo not given)	i	i	i	i	i
COc1ccc(CN2CCNC(=O)C2CC(=O)NC2CCCC2)c(C)c1C (stereo not given)	i	i	i	-6*	i
Clc1cccc(Cl)c1C1Nc2cccc3cccc(c23)N1	i	-5.5*	i	i	i
CN(C)CCCN(C(=O)c1ccc(S(=O)(=O)N2CCCCCC2)cc1)c1nc2c(F)cccc2s1	i	i	i	-6*	54*
O=C(Cn1nc(-c2ccccc2)ccc1=O)NCCN1CCN(Cc2ccccc2)CC1	19*	i	i	i	i
N=c1c2c3c(sc2ncn1CCN1CCOCC1)CCCCC3	i	i	i	i	i
Cc1ccc(-c2nc(SCC(=O)Nc3cc(C)on3)c3c(=O)n(C)c(=O)n(C)c3n2)cc1	i	i	i	i	i
